Assay results taken from ChEMBL document CHEMBL2424622, “Development of amino-pyrimidine inhibitors of c-Jun N-terminal kinase (JNK): kinase profiling guided optimization of a 1,2,3-benzotriazole lead” (Bioorg Med Chem Lett, 2013).
In brackets after ≈: the same amount, converted by molar mass. Blank lines part the entries; values can stand above or below the molecule they belong to.

Assays:
[1] = AUC (0 to infinity) in Hanover-Wistar rat at 20 mg/kg, po; type: ADME, organism-based; design: time infinity, dose 20 mg/kg, route oral; details: plasma
[2] = molecular target: Interferon-induced, double-stranded RNA-activated protein kinase (Homo sapiens, UniProt P19525); test: Binding affinity to PRKR (unknown origin)
[3] = molecular target: Glycogen synthase kinase-3 beta (Homo sapiens, UniProt P49841); test: Binding affinity to GSK3B (unknown origin)
[4] = tested on: Rattus norvegicus; test: Cmax in Hanover-Wistar rat at 2 mg/kg, po; type: ADME, organism-based; design: dose 2 mg/kg, route oral; details: in vivo
[5] = Clearance in human liver microsomes; type: ADME, Microsome; details: read-out: CLH
Method in brief: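 Intrinsic clearance was measured in vitro in human liver microsomes and expressed per mg microsomal protein.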

[6] = Intrinsic permeability from apical to basolateral side in human Caco2 cells at 10 uM; type: ADME, cell-based; details: Caco-2, read-out: permeability
[7] = molecular target: Dual specificity mitogen-activated protein kinase kinase 6 (Homo sapiens, UniProt P52564); test: Binding affinity to MEK6 (unknown origin)
[8] = Oral bioavailability in Hanover-Wistar rat at 20 mg/kg; type: ADME, organism-based; details: in vivo
[9] = AUC (0 to infinity) in Hanover-Wistar rat at 0.5 mg/kg, iv; type: ADME, organism-based; design: dose 0.5 mg/kg, route intravenous, time infinity; details: plasma
[10] = Fraction unbound in human plasma; type: ADME, cell-free
[11] = molecular target: Mitogen-activated protein kinase 9 (Homo sapiens, UniProt P45984); test: Binding affinity to JNK2 (unknown origin)
[12] = Intrinsic permeability from basolateral to apical side in human Caco2 cells at 10 uM; type: ADME, cell-based; details: Caco-2, read-out: permeability
[13] = molecular target: Cyclin-dependent kinase 11A (Homo sapiens, UniProt Q9UQ88); test: Binding affinity to CDC2L2 (unknown origin)
[14] = Intrinsic clearance in human liver microsomes measured per mg of protein; type: ADME, Microsome; details: read-out: CLH
[15] = molecular target: Serine/threonine-protein kinase 16 (Homo sapiens, UniProt O75716); test: Binding affinity to STK16 (unknown origin)
[16] = Oral bioavailability in Hanover-Wistar rat at 2 mg/kg; type: ADME, organism-based; details: in vivo
[17] = molecular target: Mitogen-activated protein kinase 4 (Homo sapiens, UniProt P31152); test: Binding affinity to ERK4 (unknown origin)
[18] = molecular target: MAP kinase-interacting serine/threonine-protein kinase 1 (Homo sapiens, UniProt Q9BUB5); test: Binding affinity to MKNK1 (unknown origin)
[19] = tested on: Rattus norvegicus; test: Cmax in Hanover-Wistar rat at 0.5 mg/kg, iv; type: ADME, organism-based; design: dose 0.5 mg/kg, route intravenous; details: in vivo
[20] = AUC (0 to infinity) in Hanover-Wistar rat at 2 mg/kg, po; type: ADME, organism-based; design: time infinity, dose 2 mg/kg, route oral; details: plasma
[21] = molecular target: Mitogen-activated protein kinase 14 (Homo sapiens, UniProt Q16539); test: Binding affinity to p38-alpha (unknown origin)
[22] = molecular target: Mitogen-activated protein kinase 8 (Homo sapiens, UniProt P45983); test: Binding affinity to JNK1 (unknown origin)
[23] = molecular target: Atypical kinase COQ8A, mitochondrial (Homo sapiens, UniProt Q8NI60); test: Binding affinity to ADCK3 (unknown origin)
[24] = molecular target: Mitogen-activated protein kinase 3 (Homo sapiens, UniProt P27361); test: Binding affinity to ERK1 (unknown origin)
[25] = molecular target: eIF-2-alpha kinase GCN2 (Homo sapiens, UniProt Q9P2K8, S808G); test: Binding affinity to GCN2 kinase domain 2 S808G mutant (unknown origin)
[26] = molecular target: Myosin light chain kinase family member 4 (Homo sapiens, UniProt Q86YV6); test: Binding affinity to SgK085 (unknown origin)
[27] = molecular target: Serine/threonine-protein kinase Nek7 (Homo sapiens, UniProt Q8TDX7); test: Binding affinity to NEK7 (unknown origin)
[28] = molecular target: Mitogen-activated protein kinase 1 (Homo sapiens, UniProt P28482); test: Binding affinity to ERK2 (unknown origin)
[29] = molecular target: Platelet-derived growth factor receptor beta (Homo sapiens, UniProt P09619); test: Binding affinity to PDGFRB (unknown origin)
[30] = molecular target: Mitogen-activated protein kinase 15 (Homo sapiens, UniProt Q8TD08); test: Binding affinity to ERK8 (unknown origin)
[31] = molecular target: Death-associated protein kinase 3 (Homo sapiens, UniProt O43293); test: Binding affinity to DAPK3 (unknown origin)
[32] = molecular target: Mitogen-activated protein kinase 10 (Homo sapiens, UniProt P53779); test: Binding affinity to JNK3 (unknown origin)
[33] = molecular target: NUAK family SNF1-like kinase 2 (Homo sapiens, UniProt Q9H093); test: Binding affinity to SNARK (unknown origin)
[34] = molecular target: Serine/threonine-protein kinase Nek5 (Homo sapiens, UniProt Q6P3R8); test: Binding affinity to NEK5 (unknown origin)
[35] = molecular target: Glycogen synthase kinase-3 alpha (Homo sapiens, UniProt P49840); test: Binding affinity to GSK3A (unknown origin)
[36] = molecular target: Atypical kinase COQ8B, mitochondrial (Homo sapiens, UniProt Q96D53); test: Binding affinity to ADCK4 (unknown origin)
[37] = molecular target: Cyclin-dependent kinase 7 (Homo sapiens, UniProt P50613); test: Binding affinity to CDK7 (unknown origin)
[38] = molecular target: Mitogen-activated protein kinase 11 (Homo sapiens, UniProt Q15759); test: Binding affinity to p38-beta (unknown origin)
[39] = molecular target: Serine/threonine-protein kinase Nek1 (Homo sapiens, UniProt Q96PY6); test: Binding affinity to NEK1 (unknown origin)
[40] = molecular target: Dual specificity mitogen-activated protein kinase kinase 4 (Homo sapiens, UniProt P45985); test: Binding affinity to MEK4 (unknown origin)
[41] = Intrinsic clearance in rat liver microsomes measured per mg of protein; type: ADME, Microsome; details: read-out: CLH
[42] = tested on: Rattus norvegicus; test: Cmax in Hanover-Wistar rat at 20 mg/kg, po; type: ADME, organism-based; design: dose 20 mg/kg, route oral; details: in vivo
[43] = Half life in Hanover-Wistar rat at 20 mg/kg, po; type: ADME, organism-based; design: dose 20 mg/kg, route oral; details: in vivo
[44] = Clearance in Hanover-Wistar rat at 0.5 mg/kg, iv; type: ADME, organism-based; design: dose 0.5 mg/kg, route intravenous; details: in vivo
[45] = molecular target: MAP kinase p38 (Homo sapiens, UniProt O15264+Q15759+Q16539+P53778); test: Inhibition of p38 (unknown origin)-dependent HSP27 phosphorylation by cell-based assay
[46] = Half life in Hanover-Wistar rat at 2 mg/kg, po; type: ADME, organism-based; design: dose 2 mg/kg, route oral; details: in vivo
[47] = molecular target: Death-associated protein kinase 1 (Homo sapiens, UniProt P53355); test: Binding affinity to DAPK1 (unknown origin)
[48] = Equilibrium aqueous solubility in phosphate buffer at pH 6.5 at 25 degC; type: physicochemical
[49] = molecular target: Serine/threonine-protein kinase 25 (Homo sapiens) (UniProt O00506); test: Competitive binding affinity to STK25 (unknown origin) at 10 uM in presence of ATP relative to control
[50] = molecular target: Serine/threonine-protein kinase SIK2 (Homo sapiens) (UniProt Q9H0K1); test: Competitive binding affinity to QIK (unknown origin) at 10 uM in presence of ATP relative to control
[51] = molecular target: Serine/threonine-protein kinase 24 (Homo sapiens) (UniProt Q9Y6E0); test: Competitive binding affinity to STK24 (unknown origin) at 10 uM in presence of ATP relative to control

Sequence of eIF-2-alpha kinase GCN2 (Q9P2K8 whole entry S808G, the tested form may be a part): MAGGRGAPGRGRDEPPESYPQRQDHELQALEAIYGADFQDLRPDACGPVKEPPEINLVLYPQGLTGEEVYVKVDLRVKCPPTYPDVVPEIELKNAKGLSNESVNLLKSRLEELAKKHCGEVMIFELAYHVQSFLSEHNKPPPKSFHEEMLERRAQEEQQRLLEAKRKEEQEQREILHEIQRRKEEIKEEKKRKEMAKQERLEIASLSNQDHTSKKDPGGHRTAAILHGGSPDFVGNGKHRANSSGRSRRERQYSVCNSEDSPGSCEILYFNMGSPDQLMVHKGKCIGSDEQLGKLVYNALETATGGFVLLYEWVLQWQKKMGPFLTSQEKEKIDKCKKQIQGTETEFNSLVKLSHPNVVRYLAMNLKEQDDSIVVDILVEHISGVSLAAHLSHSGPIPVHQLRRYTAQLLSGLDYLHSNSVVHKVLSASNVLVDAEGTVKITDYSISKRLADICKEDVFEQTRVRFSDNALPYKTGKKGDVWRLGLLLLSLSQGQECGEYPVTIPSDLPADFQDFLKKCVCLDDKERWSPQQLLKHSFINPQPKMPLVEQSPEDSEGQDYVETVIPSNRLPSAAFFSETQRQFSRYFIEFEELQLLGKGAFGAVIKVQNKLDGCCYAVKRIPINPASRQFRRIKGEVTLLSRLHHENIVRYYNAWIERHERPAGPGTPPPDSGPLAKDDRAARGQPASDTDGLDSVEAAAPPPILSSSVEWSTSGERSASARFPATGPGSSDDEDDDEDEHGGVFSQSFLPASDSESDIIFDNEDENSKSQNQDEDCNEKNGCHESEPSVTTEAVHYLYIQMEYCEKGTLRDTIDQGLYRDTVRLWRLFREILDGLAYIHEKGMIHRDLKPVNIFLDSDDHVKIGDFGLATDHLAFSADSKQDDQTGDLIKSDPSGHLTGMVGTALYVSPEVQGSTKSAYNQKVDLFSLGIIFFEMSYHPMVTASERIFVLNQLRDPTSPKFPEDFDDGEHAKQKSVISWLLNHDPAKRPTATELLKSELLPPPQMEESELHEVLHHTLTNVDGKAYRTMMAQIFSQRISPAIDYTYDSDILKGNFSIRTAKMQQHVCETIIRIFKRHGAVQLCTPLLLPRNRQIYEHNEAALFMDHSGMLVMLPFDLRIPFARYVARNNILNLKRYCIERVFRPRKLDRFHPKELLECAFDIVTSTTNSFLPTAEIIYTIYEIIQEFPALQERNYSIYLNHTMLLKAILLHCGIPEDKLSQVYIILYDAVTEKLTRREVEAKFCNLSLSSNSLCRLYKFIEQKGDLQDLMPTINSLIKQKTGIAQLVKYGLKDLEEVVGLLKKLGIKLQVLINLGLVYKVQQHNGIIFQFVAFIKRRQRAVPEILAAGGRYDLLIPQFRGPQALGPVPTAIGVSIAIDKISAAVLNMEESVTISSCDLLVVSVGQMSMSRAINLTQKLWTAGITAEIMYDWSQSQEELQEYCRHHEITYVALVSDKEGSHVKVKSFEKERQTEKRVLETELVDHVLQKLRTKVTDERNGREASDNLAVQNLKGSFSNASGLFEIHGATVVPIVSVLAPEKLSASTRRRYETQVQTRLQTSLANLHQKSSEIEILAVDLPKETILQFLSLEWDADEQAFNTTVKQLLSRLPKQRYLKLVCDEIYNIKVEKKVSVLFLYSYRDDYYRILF
Sequence of Death-associated protein kinase 1 (P53355 whole entry): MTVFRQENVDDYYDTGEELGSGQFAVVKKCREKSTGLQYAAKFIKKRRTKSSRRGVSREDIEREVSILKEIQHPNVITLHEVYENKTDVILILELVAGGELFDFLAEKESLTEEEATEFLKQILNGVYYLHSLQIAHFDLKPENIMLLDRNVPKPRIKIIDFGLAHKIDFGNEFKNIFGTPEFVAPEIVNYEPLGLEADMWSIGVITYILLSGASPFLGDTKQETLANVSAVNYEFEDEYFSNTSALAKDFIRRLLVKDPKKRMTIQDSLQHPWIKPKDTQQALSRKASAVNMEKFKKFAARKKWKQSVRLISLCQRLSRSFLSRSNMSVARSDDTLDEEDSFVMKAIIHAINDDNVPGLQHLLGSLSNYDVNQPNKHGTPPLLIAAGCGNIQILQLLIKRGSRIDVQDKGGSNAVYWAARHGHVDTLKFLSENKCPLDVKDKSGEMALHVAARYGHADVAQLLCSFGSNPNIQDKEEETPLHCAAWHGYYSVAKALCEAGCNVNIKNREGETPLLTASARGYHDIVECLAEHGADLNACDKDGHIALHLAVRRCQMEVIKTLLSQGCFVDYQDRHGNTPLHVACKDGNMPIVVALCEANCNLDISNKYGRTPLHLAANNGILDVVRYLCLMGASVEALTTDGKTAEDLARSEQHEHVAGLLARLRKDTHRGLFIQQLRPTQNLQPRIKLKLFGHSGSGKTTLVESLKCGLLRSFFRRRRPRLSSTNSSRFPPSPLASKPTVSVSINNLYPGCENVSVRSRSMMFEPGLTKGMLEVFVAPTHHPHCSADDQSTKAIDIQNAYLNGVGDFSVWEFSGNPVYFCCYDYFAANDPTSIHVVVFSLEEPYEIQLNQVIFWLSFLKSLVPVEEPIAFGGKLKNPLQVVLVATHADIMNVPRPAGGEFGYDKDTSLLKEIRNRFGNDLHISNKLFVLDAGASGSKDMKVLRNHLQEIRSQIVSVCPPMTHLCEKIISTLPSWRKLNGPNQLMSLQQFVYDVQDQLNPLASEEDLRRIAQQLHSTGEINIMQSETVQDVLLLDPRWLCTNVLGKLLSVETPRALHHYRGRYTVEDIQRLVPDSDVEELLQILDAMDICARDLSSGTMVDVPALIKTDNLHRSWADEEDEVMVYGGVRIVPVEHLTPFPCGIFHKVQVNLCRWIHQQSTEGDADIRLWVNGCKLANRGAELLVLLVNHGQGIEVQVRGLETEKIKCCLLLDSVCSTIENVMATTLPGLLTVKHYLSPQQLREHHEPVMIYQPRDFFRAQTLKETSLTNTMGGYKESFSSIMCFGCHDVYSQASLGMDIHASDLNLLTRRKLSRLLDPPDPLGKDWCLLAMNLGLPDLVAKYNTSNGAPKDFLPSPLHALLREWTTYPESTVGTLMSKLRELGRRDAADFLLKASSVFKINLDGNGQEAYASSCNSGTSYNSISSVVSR
Sequence of Atypical kinase COQ8A, mitochondrial (Q8NI60 whole entry): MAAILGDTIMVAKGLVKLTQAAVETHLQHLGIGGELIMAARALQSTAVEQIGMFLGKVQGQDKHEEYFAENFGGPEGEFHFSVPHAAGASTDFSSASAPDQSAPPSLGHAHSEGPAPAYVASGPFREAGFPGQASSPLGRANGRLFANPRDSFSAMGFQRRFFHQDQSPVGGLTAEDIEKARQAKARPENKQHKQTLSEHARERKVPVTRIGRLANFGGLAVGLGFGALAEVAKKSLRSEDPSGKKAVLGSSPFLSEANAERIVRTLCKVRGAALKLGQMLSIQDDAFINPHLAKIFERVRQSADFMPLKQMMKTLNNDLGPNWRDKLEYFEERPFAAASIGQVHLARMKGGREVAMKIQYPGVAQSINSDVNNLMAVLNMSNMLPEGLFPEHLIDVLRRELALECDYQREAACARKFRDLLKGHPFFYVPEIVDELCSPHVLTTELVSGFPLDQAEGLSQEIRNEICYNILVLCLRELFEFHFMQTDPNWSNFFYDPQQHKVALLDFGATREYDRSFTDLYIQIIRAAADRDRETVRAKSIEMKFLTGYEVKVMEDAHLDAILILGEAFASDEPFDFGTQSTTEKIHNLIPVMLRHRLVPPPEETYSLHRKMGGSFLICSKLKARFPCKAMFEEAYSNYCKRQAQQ
Sequence of Mitogen-activated protein kinase 8 (P45983 whole entry): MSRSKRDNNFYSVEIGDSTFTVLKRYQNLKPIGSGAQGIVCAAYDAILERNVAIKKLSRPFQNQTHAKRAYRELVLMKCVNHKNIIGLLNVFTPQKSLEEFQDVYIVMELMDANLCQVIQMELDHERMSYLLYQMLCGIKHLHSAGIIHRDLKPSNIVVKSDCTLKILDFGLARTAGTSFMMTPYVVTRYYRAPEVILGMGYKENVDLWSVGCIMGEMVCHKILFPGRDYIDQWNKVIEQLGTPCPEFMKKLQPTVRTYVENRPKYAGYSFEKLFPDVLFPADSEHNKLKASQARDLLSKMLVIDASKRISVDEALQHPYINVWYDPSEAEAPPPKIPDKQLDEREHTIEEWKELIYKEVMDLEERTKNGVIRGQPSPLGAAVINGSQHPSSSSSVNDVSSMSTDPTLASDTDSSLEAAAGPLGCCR
Sequence of Interferon-induced, double-stranded RNA-activated protein kinase (P19525 whole entry): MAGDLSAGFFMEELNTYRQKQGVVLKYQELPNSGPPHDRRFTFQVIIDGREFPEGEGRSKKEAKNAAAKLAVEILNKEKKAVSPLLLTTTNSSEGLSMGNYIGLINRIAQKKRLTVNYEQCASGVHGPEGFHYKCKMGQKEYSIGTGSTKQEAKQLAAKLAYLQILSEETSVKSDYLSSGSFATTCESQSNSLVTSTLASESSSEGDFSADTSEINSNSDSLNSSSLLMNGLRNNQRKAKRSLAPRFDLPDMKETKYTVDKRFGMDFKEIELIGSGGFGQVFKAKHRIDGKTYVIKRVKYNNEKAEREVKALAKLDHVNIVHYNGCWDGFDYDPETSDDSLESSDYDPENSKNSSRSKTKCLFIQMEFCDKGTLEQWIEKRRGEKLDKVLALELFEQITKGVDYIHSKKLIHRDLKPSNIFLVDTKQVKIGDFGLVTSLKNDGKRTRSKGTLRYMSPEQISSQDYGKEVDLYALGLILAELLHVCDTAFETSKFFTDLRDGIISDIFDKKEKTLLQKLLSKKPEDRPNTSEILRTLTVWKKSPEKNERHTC
Sequence of Cyclin-dependent kinase 7 (P50613 whole entry): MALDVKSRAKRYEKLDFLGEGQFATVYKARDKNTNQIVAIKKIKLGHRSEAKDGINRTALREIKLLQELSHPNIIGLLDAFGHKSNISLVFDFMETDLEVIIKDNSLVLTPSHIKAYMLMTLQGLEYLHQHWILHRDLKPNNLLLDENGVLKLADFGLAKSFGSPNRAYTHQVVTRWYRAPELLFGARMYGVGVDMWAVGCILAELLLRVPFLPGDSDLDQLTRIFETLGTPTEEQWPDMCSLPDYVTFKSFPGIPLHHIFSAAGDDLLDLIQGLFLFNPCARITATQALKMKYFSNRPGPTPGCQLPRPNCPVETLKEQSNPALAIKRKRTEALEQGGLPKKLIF

- AUC(0-inf) [1]: 9330 ng·h/mL
- Kd [2]: 120 nM
- Kd [3]: 5400 nM
- Cmax [4]: 91 ng/mL
- microsomal CLint [5]: 30 µL/min/mg
- Papp A→B at 10 µM [6]: 0.2 ×10⁻⁶ cm/s
- Kd [7]: 310 nM
- bioavailability [8]: 13%
- AUC(0-inf) [9]: 1850 ng·h/mL
- fraction unbound [10]: 0.05
- Kd [11]: 13 nM
- Papp B→A at 10 µM [12]: 11.5 ×10⁻⁶ cm/s
- Kd [13]: 2400 nM
- microsomal CLint [14]: 30 µL/min/mg
- Kd [15]: 450 nM
- bioavailability [16]: 7%
- Kd [17]: 11000 nM
- Kd [18]: 2100 nM
- Cmax [19]: 2670 ng/mL
- AUC(0-inf) [20]: 490 ng·h/mL
- Kd [21]: 8800 nM
- Kd [22]: 0.75 nM
- Kd [23]: 490 nM
- Kd [24]: 1800 nM
- Kd [25]: 2700 nM
- Kd [26]: 620 nM
- Kd [27]: 6900 nM
- Kd [28]: 1500 nM
- Kd [29]: 6800 nM
- Kd [32]: 1.8 nM
- Kd [33]: 2600 nM
- Kd [34]: 1400 nM
- Kd [35]: 1300 nM
- Kd [36]: 4800 nM
- Kd [37]: 620 nM
- Kd [38]: 3200 nM
- Kd [39]: 4000 nM
- Kd [40]: 390 nM
- microsomal CLint [41]: 52 µL/min/mg
- Cmax [42]: 3680 ng/mL
- half-life [43]: 2.9 h
- clearance [44]: 4.6 mL/min/kg
- IC50 [45]: > 30000 nM
- half-life [46]: 4 h
- solubility thermodynamic [48]: 3.9 µg/mL (≈ 7.02 µM)
SMILES: CS(=O)(=O)CCCOc1cccc2c1ccn2-c1ccnc(N[C@H]2CC[C@H](C(=O)N3CCC(O)CC3)CC2)n1
- Kd [30]: 650 nM
- Kd [31]: 880 nM
- Kd [47]: 380 nM

- inhibition [49]: 85%
- inhibition [50]: < 50%
- inhibition [51]: 93%
SMILES: O[C@H]1CC[C@H](Nc2nccc(-c3n[nH]c4ccccc34)n2)CC1
